Only some compounds are listed: those with a hit (about 6.4% of all), similar ones and a draw of the others.
PostGolgi yeast = phenotypic screen on post-Golgi transport, primary screen; post-Golgi transport phenotypic cell assay; inhibition, % at 10 µM; hit rate 0.9% among 98,000; AID 739, 2007;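 further: yeast cells grown in 1536-well plates; yeast grown about 18 h at 30C before absorbance read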
PLK1 inh = human PLK1 kinase inhibitors, primary screen, biochemical, TR-FRET. inhibition, % at 10 µM. recombinant PLK1 kinase, TR-FRET peptide phosphorylation. Serine/threonine-protein kinase PLK1 (Homo sapiens), P53350. hit rate 0.53% among 97,000. AID 619, 2007;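 active means inhibition of 50% or more in the single-concentration screen; inactive means inhibition below 50%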;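 further: 0% = DMSO max control and 100% = H-89 dihydrochloride min control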
Rev-RRE block = HIV-1 Rev-RRE binding inhibitors, primary screen, biochemical, FRET, protein-RNA interaction. P05866. hit rate 0.79% among 97,000. inhibition, % at 8 µM. Rev peptide-RRE RNA binding;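 active means inhibition above the screen-wide mean plus 3 SD, cut at about 35% in these data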;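 further: 0% = median DMSO wells and 100% = median Neomycin B control wells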
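Test system – labelled RRE RNA duplex and labelled Rev peptide · Signal – fluorescein-to-Cy5 FRET, 480 nm excitation · Evaluation – % inhibition of FRET ratio versus controls · Benchmarks – DMSO low control, neomycin B high control · Incubation – 5 min RNA-compound premix plus 15 min binding step, 25 °C · Medium – HEPES pH 7.5 salt buffer with EDTA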
EphB4 antag = EphB4-ephrin-B2 interaction antagonists, primary screen, biochemical, TNYL-RAW peptide probe, fluorescence polarization; Ephrin type-B receptor 4 (Homo sapiens), P54760; EphB4 LBD / TNYL-RAW-Alexa532 peptide; inhibition, % at 7 µM; hit rate 0.15% among 97,000; AID 720, 2007;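 active means inhibition above the screen-wide mean inhibition plus 3 SD, cut at about 15% in these data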;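 further: 0% = DMSO wells and 100% = excess unlabeled TNYL-RAW peptide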
Target sequence (P54760 whole entry, looked up, the tested form may be a part): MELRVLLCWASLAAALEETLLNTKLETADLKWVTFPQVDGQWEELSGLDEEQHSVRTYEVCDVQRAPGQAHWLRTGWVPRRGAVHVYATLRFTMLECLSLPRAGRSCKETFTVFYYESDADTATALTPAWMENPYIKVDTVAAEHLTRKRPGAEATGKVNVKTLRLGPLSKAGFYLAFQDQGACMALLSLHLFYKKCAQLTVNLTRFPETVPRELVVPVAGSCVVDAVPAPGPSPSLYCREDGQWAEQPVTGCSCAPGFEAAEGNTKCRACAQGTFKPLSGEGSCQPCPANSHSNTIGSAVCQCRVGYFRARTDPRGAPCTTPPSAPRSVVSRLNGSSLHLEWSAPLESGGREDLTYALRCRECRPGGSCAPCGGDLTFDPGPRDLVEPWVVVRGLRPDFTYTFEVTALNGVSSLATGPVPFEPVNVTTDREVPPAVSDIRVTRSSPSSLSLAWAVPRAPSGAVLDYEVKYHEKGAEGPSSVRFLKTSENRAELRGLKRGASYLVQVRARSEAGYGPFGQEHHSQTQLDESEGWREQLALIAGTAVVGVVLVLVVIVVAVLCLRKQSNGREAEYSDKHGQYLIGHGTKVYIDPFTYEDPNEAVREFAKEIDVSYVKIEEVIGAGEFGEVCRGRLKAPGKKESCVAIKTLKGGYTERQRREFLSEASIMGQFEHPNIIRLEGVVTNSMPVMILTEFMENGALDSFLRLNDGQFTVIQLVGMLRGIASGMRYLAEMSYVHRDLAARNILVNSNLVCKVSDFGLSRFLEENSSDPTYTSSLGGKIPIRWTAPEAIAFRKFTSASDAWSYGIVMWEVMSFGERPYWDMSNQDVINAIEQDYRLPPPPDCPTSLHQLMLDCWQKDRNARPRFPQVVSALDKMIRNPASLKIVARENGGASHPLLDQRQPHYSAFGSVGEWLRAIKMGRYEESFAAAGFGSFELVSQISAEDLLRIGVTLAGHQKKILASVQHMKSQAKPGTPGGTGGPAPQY
PostGolgi ctrl = growth inhibition of yeast control strain, primary screen, counter-screen for post-Golgi transport modulator project | hit rate 5% among 98,000 | efflux-deficient yeast background strain, growth absorbance A615, 16 h | inhibition, % at 10 µM
Plk1 PBD FP = Plk1 polo box domain binding inhibitors, primary screen, biochemical, fluorescence polarization | Plk1 PBD phosphopeptide binding | inhibition, %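 (tested at about 20 µM)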 | hit rate 0.13% among 97,000 | AID 693, 2007; in the data active means inhibition above about 34%, passing the limit was not always enough
Active calls of the source: *; . = not tested or not shown; [ ] = another dose, or the depositor's remark. Unless noted, no stated cut-off is given here; in the data, active means inhibition above about 30%; inactive means the rest.

SMILES	PostGolgi yeast	PLK1 inh	Rev-RRE block	EphB4 antag	PostGolgi ctrl	Plk1 PBD FP
COc1ccc(C2CC(c3ccc(OC)cc3)n3nc(NC(=O)c4ccco4)nc3N2)cc1 (centres undefined)	5	-8	-1	4	31*	-18
O=C(O)C(NC(=O)c1ccccc1)=C(Cl)Cl	.	-14	1	3	.	-7
O=C(CCC(=O)OCC(=O)c1ccccc1)Nc1cccc2cccnc12	-7	-4	13	-3	3	12
COC(=O)c1cncc(O)c1	0	-12	4	-4	11	14
CCn1c2ccccc2c2cc(NC(=O)c3cc(OC)c(OC)c(OC)c3)ccc21	-14	-13	-6	-5	3	5
COc1ccc(-c2n[nH]c(C)c2-c2cnn(-c3ccccc3)c2)c(O)c1	.	10	10	-6	.	17
N#Cc1c(-c2ccccc2)c(-c2ccccc2)n(Cc2ccco2)c1NC(=O)c1cccs1	3	-9	7	1	23	-20
CSc1nc2ccc(Cl)cc2[nH]1	.	-13	7	4	.	0
CCCc1nnc(SCC(=O)N2CCOCC2)n1C	.	-6	9	6	.	-1
Cc1cc(N2CCOCC2)nc(SCc2ccc(Cl)cc2Cl)n1	0	5	13	-12	42*	10
COc1ccc(CC(=S)N2CCOCC2)cc1	12	-4	0	-5	9	15
CCn1c(SCc2cccnc2)nnc1-c1c[nH]c2ccccc12	2	67*	7	4	19	-12
COc1ccccc1N(CC(=O)NCc1ccccc1)C(=O)CCC(=O)Nc1cc(C)ccn1	.	-6	3	1	.	11
COc1cnc(-c2ccccn2)nc1Oc1ccc(Cl)c2ccccc12	24	-13	2	11	63*	-1
CCC(C(=O)Nc1cc(C)nn1-c1nc(C)cc(C)n1)c1ccccc1 (centres undefined)	17	19	4	-3	48*	2
CC1=NN(c2ccccc2)C(=O)/C1=C/c1cc2cc(C)ccc2nc1N1CCCCC1	0	-12	1	-7	48*	-15
CO/N=C/c1ccc(Sc2ccc(C)cc2)c([N+](=O)[O-])c1	23	-9	18	5	16	1
COc1ccccc1-c1cc(C(=O)N/N=C/c2ccc(C)s2)c2ccccc2n1	10	-11	2	-5	92*	8
Clc1ccc(-c2nnc(Sc3nc4ccccc4o3)c3ccccc23)cc1	-8	3	9	3	57*	1
O=C(OCC(=O)N1CCN(C(=O)c2ccco2)CC1)c1cn(-c2ccccc2)nc1-c1ccccc1	48*	-11	0	-7	101*	-20
Cc1c(C)c2cc(Cl)c(O)c(CN3CCN(C)CC3)c2oc1=O	36*	6	10	3	5	5
CC(C)c1ccc(S(=O)(=O)c2n[nH]n3c2nc(=O)c2ccccc23)cc1	0	-15	5	5	57*	4
CC1CN(Cc2cc(=O)[nH]c(C3CC3)n2)CC(C)O1 (centres undefined)	-1	-9	2	-4	-8	24
CC(=O)Nc1ccc(S(=O)(=O)NCc2ccc3c(c2)cc(C)n3C)cc1	2	62*	2	-7	4	13
CN(C)c1nc(N)nc(N(c2ccccc2)c2ccccc2)n1	1	.	.	.	29	.
SMILES	PostGolgi yeast	PLK1 inh	Rev-RRE block	EphB4 antag	PostGolgi ctrl	Plk1 PBD FP
COc1cc(C)ccc1OCCCOc1ccccc1Cl	-3	-3	13	-7	4	31
O=C(CCc1nc(-c2ccccc2F)no1)NC1CCN(Cc2ccccc2)CC1	2	-15	2	-2	-4	24
CCOc1ccc(N(CC(=O)NCc2cccs2)S(=O)(=O)c2c(C)noc2C)cc1	3	-1	5	-2	14	-14
Clc1ccccc1CN(Cc1ccccc1)c1ncnc2nc[nH]c12	-8	3	11	4	52*	-10
Cc1noc(C)c1COC(=O)c1ccc2c(c1)OCO2	-6	-15	2	-6	43*	8
O=C(Nc1nnc(-c2cccs2)o1)c1cccc(Oc2ccccc2)c1	34*	-15	6	9	22	-4
CCc1ccc(S(=O)(=O)c2n[nH]n3c2nc(=O)c2ccccc23)cc1	1	-11	-1	2	50*	-8
COCCN(Cc1cc2ccc(C)cc2n2nnnc12)Cc1nnnn1C(C)(C)C	.	-8	8	-2	.	-13
C#CCOC(=O)C(NC(=O)c1ccccc1)=C1CCCCC1	3	-15	0	4	14	10
Cc1ccc(Cl)cc1N1CCN(C(c2cccnc2)c2nnnn2C2CCCCC2)CC1 (centres undefined)	5	-3	7	0	37*	-15
c1nnc(NC2=NCCC2)s1	-3	-5	11	2	-2	-1
COc1ccc(CCNC(=O)CSc2nc(O)c(C(C)C)c(=O)[nH]2)cc1OC	.	-8	4	-4	.	8
COc1ccc(/C=C2/C(=O)N=C(N)N2C)cc1OC	0	-9	11	1	6	-22
CCCn1c(=N)n(CCOCCOCCn2c(=N)n(CCC)c3ccccc32)c2ccccc21	.	19	14	9	.	-5
COc1ccc(NS(=O)(=O)c2cc([N+](=O)[O-])ccc2N/N=C\c2c(C)[nH]c3ccccc23)cc1	0	-16	44*	-5	13	-1
Cc1[nH]c2ccccc2c1/C=N/Nc1ccc([N+](=O)[O-])cc1S(=O)(=O)Nc1ccc(Cl)cc1	2	-22	41*	-8	13	8
COC(=O)c1cc(OC)c(OC)cc1NC(=O)c1c(-c2ccccc2Cl)noc1C	22	3	3	10	37*	-4
Cc1cc(OCC(=O)NCc2nc(-c3ccccc3)no2)c(C)cc1Br	1	-8	5	-8	33*	-11
C=CCOc1c(CNc2nccs2)cccc1OCC	33*	-12	1	8	23	16
COc1cc(C2C3CN(C)CC=C3C(C#N)=C(N)C2(C#N)C#N)ccc1OC(C)C (centres undefined)	3	.	.	.	8	.
CCCCC(SCC(=O)Nc1ccccc1)C(=O)O (centres undefined)	-11	-8	7	-1	7	-10
CC(C)C(=O)N(Cc1cc2ccccc2[nH]c1=O)C(C)(C)C	9	-8	0	-6	0	-29

Assay outcomes deposited in PubChem by several laboratories.
